What was measured:
[1] = tested on: HIV-1 X4LAI.04; assay: Anti-HIV-1 assay in MT-4 cell cultures; assay type: cell-based; conditions: HIV-1 X4LAI.04 in MT-4 cells, 3 days, 50% suppression of p24 production
[2] = tested on: thymidine kinase-deficient (TK-) HSV-1 KOS strain resistant to ACV (ACVr); assay: Anti-TK-deficient HSV-1; assay type: cell-based; conditions: versus HSV-1 and HSV-2
[3] = tested on: CEM cells; assay: Cytostatic activity in CEM cells; assay type: cell-based; conditions: Homo sapiens, CCRF-CEM, read-out: Cytostatic activity IC50 CEM
[4] = Hydrolysis of ProTides in crude CEM cell extracts; assay type: in vitro ADME, human; conditions: 10 μM, 37 °C; for conversion in CEM cell extracts: within one hour of incubation
Outline: (§1)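 Exponentially growing CEM cells were washed twice in PBS, resuspended in PBS and sonicated. The extract was cleared by centrifugation (10 min, 15,000 rpm) and frozen at -20 °C. Test compound (10 μM) was incubated in crude extract at 37 °C for 30, 60 and 120 min. Aliquots were quenched in cold methanol and centrifuged, and supernatants went to reverse-phase C18 HPLC. Results are given as percent disappearance of intact parent.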

[5] = Hydrolysis of ProTides in tonsil extracts; assay type: in vitro ADME, human; conditions: data not shown
Outline: as §1, with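 “Tonsil tissues” for “Exponentially growing CEM cells”, “homogenised mechanically.” for “sonicated.”, “HPLC to separate parent from hydrolysis products.” for “HPLC. Results are given as percent disappearance of intact parent.”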

[6] = molecular target: carboxypeptidase Y (Saccharomyces cerevisiae, UniProt P00729); assay: Carboxypeptidase Y-mediated cleavage monitored by 31P-NMR; assay type: in vitro ADME; conditions: for conversion by carboxypeptidase Y (in words): d6-acetone and trizma buffer pH 7.6, 31P-NMR; for half-life: yeast, carboxypeptidase Y (isolated enzyme), pH 7.6
Outline: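 Test compound was dissolved in d6-acetone plus trizma buffer (pH 7.6). A 31P-NMR blank spectrum was recorded for each sample before carboxypeptidase Y was added, and conversion was then followed by 31P-NMR.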

[7] = Stability in pH 1.0 buffer monitored by 31P-NMR; assay type: physicochemical
[8] = Stability in human serum monitored by 31P-NMR; assay type: in vitro ADME; conditions: after 12 h, 37 °C, DMSO/D2O

Chain of carboxypeptidase Y (P00729 112-532): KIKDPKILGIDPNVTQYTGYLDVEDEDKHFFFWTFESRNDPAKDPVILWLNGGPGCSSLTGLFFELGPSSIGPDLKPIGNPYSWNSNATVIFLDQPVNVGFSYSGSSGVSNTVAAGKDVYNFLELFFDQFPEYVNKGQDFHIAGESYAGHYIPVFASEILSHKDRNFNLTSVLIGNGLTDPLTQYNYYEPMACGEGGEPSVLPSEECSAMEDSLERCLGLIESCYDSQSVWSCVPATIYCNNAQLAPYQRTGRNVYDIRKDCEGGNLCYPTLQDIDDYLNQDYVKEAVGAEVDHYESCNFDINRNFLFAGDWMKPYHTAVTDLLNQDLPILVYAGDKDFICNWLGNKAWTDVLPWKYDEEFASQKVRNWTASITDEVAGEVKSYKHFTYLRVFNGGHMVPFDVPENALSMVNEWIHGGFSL

Compound: Nc1nc2c(ncn2COCCO)c(=O)[nH]1 [ACV (1), acyclovir]
- Antiviral Activity EC50 HIV-1 MT4 [1]: inactive
- loss of activity against thymidine kinase-deficient HSV-1 [2]: > 100 fold

Compound: C[C@H](NP(=O)(OCCOCn1cnc2c(=O)[nH]c(N)nc21)Oc1cccc2ccccc12)C(=O)OCc1ccccc1 (stereo partly drawn) [Compound 2, acyclovir-[1-naphthyl(benzoxy-L-alaninyl)] phosphate]
- IC50 [3]: 17 µM

Compound: CCCOC(=O)[C@H](C)NP(=O)(OCCOCn1cnc2c(=O)[nH]c(N)nc21)Oc1cccc2ccccc12 (some centres unmarked) [Compound 3]
- IC50 [3]: 22 µM

Compound: COC(=O)[C@H](C)NP(=O)(OCCOCn1cnc2c(=O)[nH]c(N)nc21)Oc1cccc2ccccc12 (some centres unmarked) [Compound 4]
- IC50 [3]: 57 µM
- conversion in CEM cell extracts [4]: 65%
- hydrolysis in tonsil extracts (in words) [5]: efficiently hydrolyse

Compound: C[C@H](NP(=O)(OCCOCn1cnc2c(=O)[nH]c(N)nc21)Oc1cccc2ccccc12)C(=O)OC(C)(C)C (some centres unmarked) [Compound 6]
- conversion by carboxypeptidase Y (in words) [6]: no conversion at all
- stability in CEM cell extracts (in words) ([4]; after a 120 min-incubation period): entirely stable

Compound: COC(=O)[C@H](C)NP(=O)(OCCOCn1cnc2c(=O)[nH]c(N)nc21)Oc1ccccc1 (some centres unmarked) [Compound 8]
- IC50 [3]: 67 ± 7.8 µM

Compound: C[C@H](NP(=O)(OCCOCn1cnc2c(=O)[nH]c(N)nc21)Oc1ccccc1)C(=O)OCc1ccccc1 (some centres unmarked) [Compound 9]
- half-life [7]: 11 h
- half-life [6]: 0.283 h
- compound still present in human serum [8]: 56%
- conversion in CEM cell extracts [4]: > 95%
- hydrolysis in tonsil extracts (in words) [5]: efficiently hydrolyse

Compound: CC(C)OC(=O)[C@H](C)NP(=O)(OCCOCn1cnc2c(=O)[nH]c(N)nc21)Oc1ccccc1 (some centres unmarked) [Compound 10]
- times slower conversion by carboxypeptidase Y than 9 ([6]; ratio of half-lives versus compound 9): ca. 150 times
- half-life [6]: 46 h

Compound: Nc1nc2c(ncn2COCCOP(=O)(NC(Cc2ccccc2)C(=O)OCc2ccccc2)Oc2ccccc2)c(=O)[nH]1 (centres unmarked) [Compound 15]
- IC50 [3]: 42 µM

Compound: COC(=O)[C@@H](NP(=O)(OCCOCn1cnc2c(=O)[nH]c(N)nc21)Oc1cccc2ccccc12)C(C)C (some centres unmarked) [Compound 17]
- half-life [6]: 72 h

Compound: COC(=O)[C@H](NP(=O)(OCCOCn1cnc2c(=O)[nH]c(N)nc21)Oc1cccc2ccccc12)C(C)C (some centres unmarked) [Compound 19]
- conversion by carboxypeptidase Y (in words) [6]: not processed
